The text below walks through data of ChEMBL document CHEMBL3860039, “Structure-Activity Relationship and Signaling of New Chimeric CXCR4 Agonists” (J Med Chem, 2016).

Each structure is given as a SMILES string.

Holding throughout (assay type): cell-based
Test [1] deals with T1, C-X-C chemokine receptor type 4 (Homo sapiens, UniProt P61073). Put plainly: Displacement of [125I]-CXCL12 from HA-tagged human recombinant CXCR4 expressed in HEK293 cells incubated for 1 hr by gamma-radiation counting analysis. On the technique in general: Displacement assays read how much labelled ligand stays bound in the presence of the test substance.
T1 sequence (P61073 whole entry): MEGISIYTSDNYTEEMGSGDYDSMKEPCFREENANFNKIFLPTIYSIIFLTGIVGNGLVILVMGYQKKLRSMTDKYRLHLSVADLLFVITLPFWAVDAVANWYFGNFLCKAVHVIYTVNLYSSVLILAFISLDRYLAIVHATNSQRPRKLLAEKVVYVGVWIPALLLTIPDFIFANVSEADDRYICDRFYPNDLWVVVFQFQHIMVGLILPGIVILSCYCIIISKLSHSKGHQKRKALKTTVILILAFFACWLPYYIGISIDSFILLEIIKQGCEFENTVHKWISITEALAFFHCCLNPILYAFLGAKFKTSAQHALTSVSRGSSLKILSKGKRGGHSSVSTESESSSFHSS
In test [2] the target is T1, C-X-C chemokine receptor type 4. Put plainly: Agonist activity at CXCR4 in human REH cells assessed as induction of chemotaxis incubated for 3 hrs by transwell migration assay. In a few lines:
(§1)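 REH acute lymphoblastic B-cell leukaemia cells washed in RPMI; 100 000 cells in RPMI + 0.2% BSA seeded on top of 5 μm pore polycarbonate transwell, peptide dilutions in same medium in bottom chamber; 3 h, 37 °C, 5% CO2. Migrated cells in lower chamber counted by automated counter, expressed as % of seeded cells; peak = concentration giving maximal migration. Three experiments in triplicate.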

Test [3] shares this target. Put plainly: Agonist activity at HA-tagged human CXCR4 receptor expressed in HEK293 cells co-transfected with Galphai1-91-RlucII, Gbeta1, and GFP10-G-gamma1 incubated for 7 mins by Galpha1 protein activation-based BRET assay. In a few lines: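 HEK293 cells (3 × 10^6 per 100 mm dish) co-transfected via polyethylenimine with HA-hCXCR4 plus Gαi1-91-RlucII, Gβ1, GFP10-Gγ1; replated at 24 h, 100 000 cells/well. At 48 h, washed in HBSS/0.1% BSA, exposed to ligand 10−12 to 10−5 M for 7 min, then coelenterazine-400A 5 μM final; BRET2 515/400 nm ratio. EC50 (Gαi dissociation) and Emax from three experiments in triplicate.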
On the technique in general: Bioluminescence resonance energy transfer reports proximity on the nanometre scale.

The target is the same in test [4]. As to the kind of experiment: Agonist activity at CXCR4 in human REH cells assessed as optimal concentration causing maximum induction of chemotaxis incubated for 3 hrs by transwell migration assay. In a few lines: as §1

The IC50 is the concentration that gives 50% inhibition. The EC50 is the concentration that produces a half-maximal response. Usually Emax stands for the size of the effect at its maximum, as opposed to the concentration needed. Turning to `CC(C)C[C@H](NC(=O)[C@H](CO)NC(=O)[C@H](C/C=C/c1ccccc1)NC(=O)[C@@H]1CCCN1C(=O)[C@@H](N)CCCCN)C(=O)N[C@@H](CO)C(=O)N[C@@H](Cc1ccc(O)cc1)C(=O)N[C@@H](CCCNC(=N)N)C(=O)N[C@@H](CO)C(=O)N[C@@H](C)C(=O)NCCCC[C@H](NC(=O)[C@@H]1CSSC[C@H](NC(=O)[C@H](Cc2ccc3ccccc3c2)NC(=O)[C@H](CCCNC(=N)N)NC(=O)[C@@H](N)CCCNC(=N)N)C(=O)N[C@@H](Cc2ccc(O)cc2)C(=O)N[C@@H](CCCNC(=N)N)C(=O)N[C@@H](CCCCN)C(=O)N[C@H](CCCCN)C(=O)N2CCC[C@H]2C(=O)N[C@@H](Cc2ccc(O)cc2)C(=O)N[C@@H](CCCNC(=N)N)C(=O)N[C@@H](CCCNC(=N)N)C(=O)N1)C(=O)O`, in test [1], the concentration for half-maximal inhibition (IC50) came out at 31 nM. In addition, the %max in test [2] came out at 70%. For the same compound, in test [3], the concentration for a half-maximal effect (EC50) worked out at 50 nM and the maximal response (Emax) was 70%. Moreover, in test [4], the Activity was 10 nM.
For the compound `CC(C)C[C@H](NC(=O)[C@H](CO)NC(=O)[C@@H](NC(=O)[C@@H]1CCCN1C(=O)[C@@H](N)CCCCN)C(C)C)C(=O)N[C@@H](CO)C(=O)N[C@@H](Cc1ccc(F)cc1)C(=O)N[C@@H](CCCNC(=N)N)C(=O)N[C@@H](CO)C(=O)N[C@@H](C)C(=O)NCCCC[C@H](NC(=O)[C@@H]1CSSC[C@H](NC(=O)[C@H](Cc2ccc3ccccc3c2)NC(=O)[C@H](CCCNC(=N)N)NC(=O)[C@@H](N)CCCNC(=N)N)C(=O)N[C@@H](Cc2ccc(O)cc2)C(=O)N[C@@H](CCCNC(=N)N)C(=O)N[C@@H](CCCCN)C(=O)N[C@H](CCCCN)C(=O)N2CCC[C@H]2C(=O)N[C@@H](Cc2ccc(O)cc2)C(=O)N[C@@H](CCCNC(=N)N)C(=O)N[C@@H](CCCNC(=N)N)C(=O)N1)C(=O)O`, the concentration for half-maximal inhibition (IC50) in test [1] is 78 nM. For the same compound, in test [2], the %max is 43%. For the same compound, in test [3], it took 83 nM to reach a half-maximal effect (EC50) and the Emax is 60%. Besides, the Activity in test [4] is 10 nM.
As to `CC(C)C[C@H](NC(=O)[C@H](CO)NC(=O)[C@H](Cc1ccc2cc3ccccc3cc2c1)NC(=O)[C@@H]1CCCN1C(=O)[C@@H](N)CCCCN)C(=O)N[C@@H](CO)C(=O)N[C@@H](Cc1ccc(O)cc1)C(=O)N[C@@H](CCCNC(=N)N)C(=O)N[C@@H](CO)C(=O)N[C@@H](C)C(=O)NCCCC[C@H](NC(=O)[C@@H]1CSSC[C@H](NC(=O)[C@H](Cc2ccc3ccccc3c2)NC(=O)[C@H](CCCNC(=N)N)NC(=O)[C@@H](N)CCCNC(=N)N)C(=O)N[C@@H](Cc2ccc(O)cc2)C(=O)N[C@@H](CCCNC(=N)N)C(=O)N[C@@H](CCCCN)C(=O)N[C@H](CCCCN)C(=O)N2CCC[C@H]2C(=O)N[C@@H](Cc2ccc(O)cc2)C(=O)N[C@@H](CCCNC(=N)N)C(=O)N[C@@H](CCCNC(=N)N)C(=O)N1)C(=O)O`, the IC50 in test [1] amounted to 48 nM. For the same compound, the %max in test [2] worked out at 75%. In addition, in test [3], it took 81 nM to reach a half-maximal effect (EC50) and the Emax came out at 68%. The Activity in test [4] was found to be 10 nM.
On the same counts, the results for `CC(C)C[C@H](NC(=O)[C@H](CO)NC(=O)[C@@H](NC(=O)[C@@H]1CCCN1C(=O)[C@@H](N)CCCCN)C(C)C)C(=O)N[C@@H](CO)C(=O)N[C@@H](Cc1ccc(O)cc1)C(=O)N[C@@H](CCCNC(=N)N)C(=O)N[C@@H](CO)C(=O)N[C@@H](C)C(=O)NCCCC[C@H](NC(=O)[C@@H]1CSSC[C@H](NC(=O)[C@H](Cc2ccc3ccccc3c2)NC(=O)[C@H](CCCNC(=N)N)NC(=O)[C@@H](N)CCCNC(=N)N)C(=O)N[C@@H](Cc2ccc(O)cc2)C(=O)N[C@@H](CCCNC(=N)N)C(=O)N[C@@H](CCCCN)C(=O)N[C@H](CCCCN)C(=O)N2CCC[C@H]2C(=O)N[C@@H](Cc2ccc(O)cc2)C(=O)N[C@@H](CCCNC(=N)N)C(=O)N[C@@H](CCCNC(=N)N)C(=O)N1)C(=O)O` are 84 nM, 45%, 58 nM, 55% and 10 nM.
